Screens as filed in PubChem BioAssay.
GRIN3A LBD mod: NR3A (human) ligand-binding domain modulation. NR3A LBD differential scanning fluorimetry, Tm shift; 0% = protein alone, 100% = glycine-bound protein. Tm shift relative to glycine control, % at 25 µM. 340,000 tested, 2.5% active. AID 1259313;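 active = melting temperature shift of at least 10% of the positive control shift, at one fixed dose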
PREPL inhibitor: inhibits the human prolyl oligopeptidase-like enzyme; recombinant PREPL, fluorescence polarization activity-based probe; inhibition, % at 5.96 µM; 320,000 tested, 0.68% active; AID 2751; in the data active = inhibition above about 43%;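 note: 0% = enzyme with DMSO and 100% = wells lacking enzyme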
Target sequence (Q4J6C6 whole entry, looked up): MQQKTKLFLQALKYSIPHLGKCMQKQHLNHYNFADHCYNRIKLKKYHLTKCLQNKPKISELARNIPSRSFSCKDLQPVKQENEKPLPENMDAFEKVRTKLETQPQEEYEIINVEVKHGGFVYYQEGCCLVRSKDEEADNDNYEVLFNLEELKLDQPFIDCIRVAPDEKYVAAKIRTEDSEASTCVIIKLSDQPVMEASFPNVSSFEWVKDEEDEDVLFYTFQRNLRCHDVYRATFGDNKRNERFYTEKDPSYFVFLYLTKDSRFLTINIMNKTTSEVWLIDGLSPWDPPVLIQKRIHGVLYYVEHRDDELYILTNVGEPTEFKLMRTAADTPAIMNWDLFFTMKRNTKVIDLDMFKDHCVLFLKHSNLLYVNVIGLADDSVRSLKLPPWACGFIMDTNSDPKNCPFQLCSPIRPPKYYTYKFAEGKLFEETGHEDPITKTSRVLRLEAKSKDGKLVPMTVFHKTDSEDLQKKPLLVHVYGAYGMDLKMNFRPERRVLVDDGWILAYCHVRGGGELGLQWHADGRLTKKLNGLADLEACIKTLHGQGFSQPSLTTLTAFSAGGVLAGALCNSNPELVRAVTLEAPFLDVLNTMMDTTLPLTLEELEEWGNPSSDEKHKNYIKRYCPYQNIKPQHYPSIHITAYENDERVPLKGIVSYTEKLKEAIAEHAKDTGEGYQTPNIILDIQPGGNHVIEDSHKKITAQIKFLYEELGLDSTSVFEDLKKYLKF
CSC inhib: cancer stem cell inhibition. 300,000 tested, 1.1% active. cancer stem cell-like cells viability, luminescence. inhibition, % at 7.5 µM. AID 2717; in the data active = inhibition above about 75%; tested in HMLE shEcad cells
CHOP inh: blocks CHOP induction under ER stress. CHO-K1 CHOP-promoter luciferase, tunicamycin-induced, 15-18 h. inhibition, % at 10 µM. 220,000 tested, 3.8% active. AID 2732;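 active = compounds that reduced the stress-induced luciferase reporter signal by more than about 70% of percent inhibition, limit read from the data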;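 note: 0% = tunicamycin plus vehicle and 100% = wells without tunicamycin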
Beta cell apopt: blocks beta cell apoptosis | INS-1E cytokine-induced death, ATP luminescence, 48 h; percent of positive-control rescue, neutral wells zero | 300,000 tested, 0.8% active | AID 435005 | protection from apoptosis, % (concentration not given with the values);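 active = Every replicate reaches about 75%, or at least half do and their mean reaches it too, limit read from the data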;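 note: 0% = cytokine-treated negative control wells and 100% = positive control rescue; higher means more ATP so stronger rescue from cytokine killing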
T cruzi repl: blocks replication of Trypanosoma cruzi; T. cruzi beta-gal in NIH3T3, luminescence, 90 h; inhibition, % (test concentration not listed); 300,000 tested, 1.4% active; AID 1885;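 active = mean inhibition across valid replicates above about 55%, limit read from the data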;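 note: signal also drops with host cell toxicity which is not excluded here; 0% = plate median of DMSO wells and 100% = zero luminescence signal; higher percent means less beta-gal luminescence so fewer parasites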
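assay system = mouse NIH/3T3 fibroblasts infected with β-gal-expressing T. cruzi Tulahuen C4 | input = 5,000 NIH/3T3 host cells per well | buffer or medium = DMEM plus 2% FBS | timing = 3 h host attachment, then at least 90 h co-culture | measured by = GalScreen luminescence, 60 min | evaluation = luminescence reflecting intracellular parasite burden, expressed as percent inhibition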
* marks the source's active call; other numbers are inactive results; ? = inconclusive; . = no result given. This is a sample that favours compounds with a hit; in the whole collection about 6.7% have one here.

SMILES	GRIN3A LBD mod	PREPL inhibitor	CSC inhib	CHOP inh	Beta cell apopt	T cruzi repl
CC1=[N+](C)c2c(ccc3cccnc23)C1(C)C	-2.2	.	.	74.6*	.	.
Cc1ccc(NC(=O)c2ncn(CCCNCC3CCCO3)n2)cc1C (centres undefined)	-0.3	.	.	.	.	.
C#CCn1c(S(=O)(=O)Cc2ccc(C)cc2)nc(-c2ccccc2)c1-c1ccccc1	0.8	-2.2	26.3	22.2	1.5	46.9
Cc1ccc(S(=O)(=O)NC(C(=O)Oc2cc3oc(=O)cc(C)c3cc2Cl)C(C)C)cc1 (centres undefined)	0.7	11.2	16.7	12.3	-5.6	8.9
COc1ccc(-c2c(-c3ccc(OCC(=O)NN)cc3O)n[nH]c2C)cc1	2.4	10.2	6.7	13.8	0.6	1.3
CC(C)C(c1nnnn1Cc1ccco1)N1CCN(c2cccc(Cl)c2)CC1 (centres undefined)	-26.8	-4.8	.	11.8	22.0	5.4
Cc1ncc(CO)c(/C=N/NC(=S)Nc2cccc(Cl)c2)c1O	27.5*	15.4	15.3	51.6	-2.3	13.9
CN(C)S(=O)(=O)c1ccc(Cl)c(NC(=O)COc2ccccc2[N+](=O)[O-])c1	12.8*	-2.9	-2.6	-9.1	-4.4	5.3
COc1ccc(C(=O)C2CCCN(Cc3cnc(N4CCOCC4)s3)C2)cc1F (centres undefined)	0.4	6.2	0.8	4.4	0.3	38.3
CCOC(=O)Cn1cc(/C=C/[N+](=O)[O-])c2ccccc21	2.0	-10.9	-8.1	-17.9	-3.5	-7.2
CCOC(=O)c1sc2nc3c(SCCC#N)cc(C(=O)c4cc(F)ccc4O)cn3c(=O)c2c1C	5.7	-5.0	.	22.9	3.3	-1.9
COc1ccc(F)cc1C(=O)C1CCCN(C(=O)c2ccccc2N(C)C)C1 (centres undefined)	2.1	13.0	-1.3	.	-1.3	21.8
COc1ccc(N=Nc2cc(OC)c(N)cc2OC)cc1	0.5	.	.	.	.	.
O=C1CCC(C(=O)N2CCCCO2)CN1Cc1cccc(F)c1 (centres undefined)	1.4	-2.8	-3.5	.	-5.3	-16.0
Cc1cc(N=Nc2ccc(C)c(N=Nc3cc(C)c(N)cc3N)c2)c(N)cc1N	10.3*	69.9*	29.7	38.2	6.0	14.0
CC1(C)CC(NCCN2CCN(C3=CC(=C(C#N)C#N)CC(C)(C)C3)CC2)=CC(=C(C#N)C#N)C1	0.5	13.4	9.2	16.4	25.6	85.8*
COc1ccc(NC(=O)CC23CC4CC(CC(C4)C2)C3)cn1	-0.5	6.7	-5.9	8.2	-4.9	-5.2
O=C(CCN1C(=O)C2CCCCC2C1=O)N1CCN(S(=O)(=O)c2c(F)cccc2F)CC1 (centres undefined)	-0.5	-3.8	-8.8	.	-3.3	-0.8
Cc1ccc(Cn2c(=O)c3cccnc3n(CC(=O)Nc3cccc(C(F)(F)F)c3)c2=O)cc1	22.8*	-5.5	41.2	45.4	-2.6	39.2
CCOCCCNC(=S)NCCCNc1nc2c(C)cc(C)cc2cc1C#N	-3.5	.	.	3.4	.	.
O=C(Nc1ccc(S(=O)(=O)N2CCCC2)cc1)c1ccc(F)cc1	4.2	.	.	.	.	.
CCC(C(=O)NC1CCCC1)N(Cc1ccc2c(c1)OCO2)C(=O)c1snc(C(N)=O)c1N (centres undefined)	-1.1	19.8	2.4	7.3	-3.4	8.3
CC(=O)OCCN1C(=O)c2cccnc2C1=O	12.8*	-8.6	-2.7	-15.9	0.3	-5.7
CC(C)CN1CCCC(N2CCN(c3cccc(Cl)c3)CC2)C1 (centres undefined)	-2.3	0.1	55.2	.	.	65.1*
COc1cccc(C(=O)NCC(C)(C)SCc2ccc(F)cc2)c1	10.0*	-11.1	-3.4	.	1.7	-5.3
SMILES	GRIN3A LBD mod	PREPL inhibitor	CSC inhib	CHOP inh	Beta cell apopt	T cruzi repl
CCOC(=O)c1c(C)n(CC(O)CN(C)C)c2cc(Br)c(OC)cc12 (centres undefined)	3.7	11.8	-13.9	-0.3	1.9	79.2*
O=C(/C(=N\Nc1ccc(Br)cc1)Sc1nnnn1-c1ccccc1)c1ccccc1	20.1*	16.7	26.5	28.0	10.3	-11.3
CN1Cc2c(N3CCOCC3)nc(SCc3ccccc3)c(C#N)c2CC1(C)C	0.7	32.2	.	48.0	-10.1	57.7*
CC(C)c1ccc(NC(=O)CCNS(=O)(=O)c2cccc3nonc23)cc1	-7.7	5.3	13.1	32.7	2.9	6.3
O=C(NNC(=O)c1ccccc1-n1cccc1)c1cncc(Br)c1	0.9	19.8	-1.3	.	-0.1	.
O=C(Nc1cccc(C(=O)NC2CC2)c1)c1ccccc1	-0.5	.	.	.	.	.
CCOC(=O)c1c(CC(C)C)csc1NC(=O)COC(=O)c1ccc(O)cc1	25.2*	.	.	.	.	.
CCOC(=O)c1c(NC(=O)C(C)OC(=O)c2ccc(NC(=O)CC#N)cc2)sc2c1CCCC2 (centres undefined)	12.1*	-14.2	0.7	.	5.5	4.5
COc1cc2c(cc1OC)C(C(=O)Nc1ccc(F)c(Cl)c1)CC(=O)N2 (centres undefined)	0.7	9.7	4.6	.	-4.6	8.2
CCOC(=O)c1sc(NNC(=O)c2ccc(C)cc2)nc1C	1.1	4.9	2.9	-1.5	-4.2	-10.3
CCCCn1c(=N)n(CC(=O)c2ccc(Br)s2)c2ccccc21	0.8	-12.0	35.7	6.3	82.9*	15.1
O=C(NNC(=O)C12CC3CC(CC(C3)C1)C2)c1ccccn1	0.5	9.8	17.1	36.9	91.0*	4.5
CCN(Cc1ccccc1)c1ccc(/C=N/N=C(N)N)cc1	5.9	39.1	102.5*	77.4*	.	?
COC(CNC(=O)c1ccc2c(c1)ncn2C1CCCCCC1)OC	-0.3	-2.2	-5.8	.	-3.4	-5.8
O=C(c1cccc(Br)c1)c1coc2ccc(O)cc12	-14.6	-20.1	90.8*	.	2.7	.
O=[N+]([O-])c1ccc(COc2ccc(CN3CCCCC3)cc2)cc1	1.2	.	.	.	.	.
COC(=O)C1=C(C)OC(N)=C(C#N)C1c1ccccc1 (centres undefined)	0.3	-4.6	-0.6	-6.3	1.3	-2.7
N[C@@H](CC(=O)O)C(=O)O	.	.	.	27.8	.	.
CC(C)C(=O)NC(c1cccs1)c1cc([N+](=O)[O-])c2cccnc2c1O (centres undefined)	-3.7	-0.3	104.3*	38.8	97.3*	-11.0
N#CC(C#N)=C1C=CC=CN1/C(=C\c1ccco1)C(=O)c1ccc(Br)cc1	-1.1	9.9	-89.8	109.4*	100.8*	.
CSc1nc(C)c2c(c1C#N)CCCC2	0.7	0.4	-10.3	91.8*	-2.2	2.6
O=C(O)CCC(=O)N(Cc1cccnc1)Cc1cccc(F)c1	9.7	5.8	-9.0	17.0	0.0	.
O=C(NCc1ccc(F)cc1F)Nc1cnccc1C(F)(F)F	-0.2	6.0	-10.0	.	-5.2	-9.7
CCN(CC)Cc1c(C(=O)N/N=C/c2cccc(OCc3cccc(Cl)c3)c2)nnn1-c1nonc1N	12.5*	-1.6	0.1	.	-4.3	-4.8
COc1ccccc1/C=C1\CCCC2=C1Nc1nnnn1C2c1ccccc1OC (centres undefined)	-1.6	-2.1	54.9	83.6*	-19.8	.
O=C1NC(=O)/C(=C/c2ccc(-c3cc(C(=O)O)ccc3Cl)o2)S1	-4.6	2.8	-7.7	.	1.3	-9.7
